Experimental data as given in ChEMBL document CHEMBL5380783, “N-Substituted l-Iminosugars for the Treatment of Sanfilippo Type B Syndrome” (J Med Chem, 2023).
Calls of active or inactive are those of the source. The calls are words filed in the database; no cut-off is given here.

How the values were obtained:
[1] = test system: SK-N-BE(2); test: Upregulation of NAGLU protein expression in NAGLU-silenced human SK-NBE cell clones at 20 uM incubated for 24 hrs by western blot analysis; format: functional, cell-based
How it was run: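 Western blot of control SK-NBE clone and NAGLU-shRNA SK-NBE clone (RPMI, 10% FBS, puromycin 0.7 μg/mL) after 24 h at 20 μM. Lysis, Bradford assay, 50 μg per lane, nitrocellulose transfer, anti-NAGLU antibody overnight at 4 °C, HRP secondary and ECL. GAPDH re-probe for loading.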

[2] = test system: SK-N-BE(2); test: Effect on lysosome size and distribution in human SK-NBE cell clone assessed as at 20 uM incubated for 48 hrs by LAMP1 staining based indirect immunofluorescence assay; format: functional
How it was run: (§1)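 Control and NAGLU-silenced SK-NBE clones grown on coverslips with 20 μM compound for 48 h. Fixed in 3.7% formaldehyde, permeabilized with saponin/BSA buffer, stained with anti-Lamp1 or anti-HS 10E4 for 1 h, then Alexa secondaries. Confocal imaging with 63× objective. Scored as percent cells with enlarged Lamp1 structures or membrane HS, plus mean fluorescence intensity, over 50 random cells from three experiments.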

[3] = test system: SK-N-BE(2); test: Inhibition of lysosomal defects in NAGLU-silenced human SK-NBE cell clones assessed as reduction in more concentrated lysosomal distribution in the perinuclear region of the cytoplasm at 20 uM incubated for 48 hrs by LAMP1 staining based indirect immunofluorescence assay; format: functional; how it was run: as §1
[4] = test system: SK-N-BE(2); test: Inhibition of lysosomal defects in NAGLU-silenced human SK-NBE cell clones assessed as dispersion of lysosomes all over the cytoplasm at 20 uM incubated for 48 hrs by LAMP1 staining based indirect immunofluorescence assay; format: functional; how it was run: as §1
[5] = test system: SK-N-BE(2); test: Inhibition of heparan sulfate accumulation on cell membrane in NAGLU-silenced human SK-NBE cells clone at 20 uM incubated for 48 hrs by indirect immunofluorescence staining analysis; format: functional, cell-based; how it was run: as §1
[6] = test system: SK-N-BE(2); test: Effect on heparan sulfate changes in human SK-NBE cell membrane at 20 uM incubated for 48 hrs by indirect immunofluorescence staining analysis; format: functional, cell-based; how it was run: as §1
[7] = test system: Fibroblast; test: Inhibition of lysosomal defects in Sanfilippo-B patient derived human fibroblast cells assessed as reduction in more concentrated lysosomal distribution in the perinuclear region of the cytoplasm at 20 uM incubated for 48 hrs by LAMP1 staining based indirect immunofluorescence assay; format: functional, cell-based
How it was run: (§2)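 HDFa, MPS IIIA, MPS IIIB and MPS I patient fibroblasts in DMEM, 10% FBS, grown 48 h on coverslips with 20 μM compound. Double immunostained for HS (10E4) and Lamp1 with DAPI, confocal imaging. Mean fluorescence intensity expressed relative to untreated cells (d-enantiomers: percent positive cells), 50 random cells from three experiments.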

[8] = test system: Fibroblast; test: Inhibition of lysosomal defects in Sanfilippo-A patient derived human fibroblast cells assessed as reduction in accumulation of enlarged LAMP1-positive lysosomal structures within the cytoplasm at 20 uM incubated for 48 hrs by LAMP1 staining based indirect immunofluorescence assay; format: functional, cell-based; how it was run: as §2
[9] = test system: Fibroblast; test: Inhibition of lysosomal defects in MPS-1 patient derived human fibroblast cells assessed as reduction in accumulation of enlarged LAMP1-positive lysosomal structures within the cytoplasm at 20 uM incubated for 48 hrs by LAMP1 staining based indirect immunofluorescence assay; format: functional, cell-based; how it was run: as §2
[10] = test system: Fibroblast; test: Inhibition of lysosomal defects in MPS-1 patient derived human fibroblast cells assessed as reduction in accumulation of enlarged LAMP1-positive lysosomal structures within the cytoplasm at 40 uM incubated for 48 hrs by LAMP1 staining based indirect immunofluorescence assay; format: functional, cell-based
How it was run: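 MPS I patient fibroblasts grown on coverslips with 40 μM compound for 48 h. Immunostained for HS (10E4) and Lamp1 with DAPI, imaged by confocal microscopy. Mean fluorescence intensity expressed relative to untreated cells, 50 random cells from three independent experiments.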

[11] = test system: HeLa; test: Cytotoxicity against human HeLa cells assessed as reduction in cell viability at 20 uM incubated for 48 hrs by trypan blue exclusion method; format: functional, cell-based
How it was run: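 HeLa cells seeded at 100,000 per well and grown overnight in complete RPMI. Exposed to 20 μM compound in the same medium for 48 h at 37 °C; untreated mock as control. Cells trypsinized, live cells counted by trypan blue exclusion on an automated counter. Means of three independent experiments, each in triplicate, with s.e.m.; Student's t-test, p < 0.05.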

[12] = test system: HeLa; test: Downregulation of EXT1 protein expression in human HeLa cells at 20 uM incubated for 24 hrs by western blot analysis; format: functional, cell-based
[13] = test system: HeLa; test: Downregulation of SDC2 protein expression in human HeLa cells at 20 uM incubated for 24 hrs by western blot analysis; format: functional, cell-based
[14] = test system: Fibroblast; test: Upregulation of NAGLU protein expression in Sanfilippo-B patient derived human fibroblast cells at 20 uM incubated for 24 hrs by western blot analysis; format: functional, cell-based
How it was run: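 Sanfilippo B patient fibroblasts in DMEM, 10% FBS, treated 24 h with 20 μM compound. Lysates (50 μg per lane) blotted with anti-NAGLU antibody and HRP secondary with ECL detection; blots re-probed for β-actin as loading control.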

[15] = test system: Alpha-N-acetylglucosaminidase (Homo sapiens), P54802 [UNDEFINED MUTATION]; test: (§3) Stabilization of mutated NAGLU in Sanfilippo-B patient derived human fibroblast cells assessed as increase in NAGLU activity using 4-methylumbelliferyl-N-acetyl-alpha-D-glucosaminide as substrate at 20 uM cells pretreated for 2 hrs with substrate followed by compound addition by fluorescence based analysis; format: cell-based
How it was run: (§4)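 Pellets of 5 × 10^5 MPS IIIB or HDFa fibroblasts lysed by 10 freeze–thaw cycles and clarified at 4 °C; protein by Lowry. Lysate incubated 2 h with 2 mM 4-methylumbelliferyl-N-acetyl-α-D-glucosaminide stock in 0.2 M Na-acetate pH 4.5, compound added at 20 μM. Activity normalized to protein, expressed as nmol substrate hydrolysed per h per mg.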

[16] = test system: SK-N-BE(2); test: Inhibition of amyloid beta (1 to 42) accumulation in cytoplasm of NAGLU-silenced human SK-NBE cell clones at 20 uM incubated for 48 hrs by indirect immunofluorescence staining based analysis; format: functional
How it was run: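 NAGLU-silenced SK-NBE clone on coverslips, exposed to 20 μM compound for 48 h. Cells fixed in formaldehyde, permeabilized with saponin, stained with anti-Aβ1-42 antibody and fluorescent secondary, imaged by confocal microscopy. Cells bearing Aβ1-42-positive structures counted among 50 random cells from three independent experiments; untreated clone as comparator.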

[17] = test system: Alpha-N-acetylglucosaminidase (Homo sapiens), P54802 [UNDEFINED MUTATION]; test: as §3, with “analysis relative to control” for “analysis”; format: cell-based; how it was run: as §4

Alpha-N-acetylglucosaminidase (Homo sapiens), P54802 [UNDEFINED MUTATION], sequence (P54802 whole entry, looked up, change not shown): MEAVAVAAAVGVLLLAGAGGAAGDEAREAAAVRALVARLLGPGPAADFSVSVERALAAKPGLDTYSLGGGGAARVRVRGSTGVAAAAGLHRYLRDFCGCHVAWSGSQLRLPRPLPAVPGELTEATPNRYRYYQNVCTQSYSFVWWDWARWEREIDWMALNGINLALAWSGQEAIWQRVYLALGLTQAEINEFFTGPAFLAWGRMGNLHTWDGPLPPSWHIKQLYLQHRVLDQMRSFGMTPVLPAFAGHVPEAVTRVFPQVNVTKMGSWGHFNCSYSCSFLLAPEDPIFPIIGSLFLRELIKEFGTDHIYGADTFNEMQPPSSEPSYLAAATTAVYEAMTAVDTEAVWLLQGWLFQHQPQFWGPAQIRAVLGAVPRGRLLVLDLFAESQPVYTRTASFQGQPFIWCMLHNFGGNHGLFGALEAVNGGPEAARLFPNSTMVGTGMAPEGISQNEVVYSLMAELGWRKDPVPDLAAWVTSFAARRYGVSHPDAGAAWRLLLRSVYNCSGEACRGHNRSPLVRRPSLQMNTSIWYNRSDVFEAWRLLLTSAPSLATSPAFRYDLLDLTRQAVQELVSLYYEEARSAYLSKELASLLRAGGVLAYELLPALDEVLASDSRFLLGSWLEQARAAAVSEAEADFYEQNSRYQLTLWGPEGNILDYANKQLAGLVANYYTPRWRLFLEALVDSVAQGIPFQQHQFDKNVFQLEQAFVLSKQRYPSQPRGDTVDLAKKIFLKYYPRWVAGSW

SMILES	Activity [1]	Activity [2]	inhibition [3]	inhibition [4]	inhibition [5]	Activity [6]	inhibition [7]	inhibition [8]	inhibition [9]	inhibition [10]	Activity [11]	inhibition [12]	inhibition [13]	Activity [14]	Activity [15]	inhibition [16]	fold change (FC) [17]
Cl.OC[C@H]1[C@H](O)[C@@H](O)[C@H](O)CN1CCCCCOCC12CC3CC(CC(C3)C1)C2	inactive	inactive	Active	Active	Active	inactive	Active	Active	inactive	Active	Active	inactive	inactive	Active	Active	Active	
Cl.OC[C@@H]1NC[C@@H](O)[C@H](O)[C@H]1O	inactive	inactive	Active	Active	Active	inactive	Active	Active	inactive	Active	Active	Active	inactive	Active	Active	Active	
CCCCN1C[C@@H](O)[C@H](O)[C@@H](O)[C@@H]1CO.Cl	inactive	inactive	Active	Active	Active	inactive	Active	Active	inactive	Active	Active	Active	inactive	Active		Active	20
COCCCCCCCCCN1C[C@@H](O)[C@H](O)[C@@H](O)[C@@H]1CO.Cl	inactive	inactive	Active	Active	Active	inactive	Active	Active	inactive	Active	Active	inactive	inactive	Active	Active	Active	
